Laboratory results taken from PMC7580710 (Pharmacology Research & Perspectives, 2020).
Peptide text beside a SMILES is read from it. * marks the point of attachment. Lauroyl = CCCCCCCCCCCC(=O)*

Tests used:
[1] = cited from earlier work
[2] = Plasma pharmacokinetics after intravenous; type: in vivo, Sprague Dawley rats; details: rat, 2.5 mg i.v., plasma sampled for 3 days
Summary of the method: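 Adult male Sprague Dawley rats (350-400 g) under isoflurane (5% induction, 1%-3% maintenance) got one internal jugular injection. Blood was taken by terminal cardiac puncture from 0 to 72 h (N = 3 per time) and plasma separated cold. Levels were measured in duplicate by LC-MS/MS after protein precipitation with analog internal standard (curve 1.0-500 ng/mL). Data were fitted with a three-compartment naïve-pooled model, extended least-squares, variance-weighted.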

[3] = 3 hours, or 1, 2, 3, and 7 days after injection; cited from earlier work
Urinary excretion = type: in vivo, Sprague Dawley rats; details: rat, i.v., urine from bladder

## CCCCCCCCCCCC(=O)NCCCC[C@H](NC(=O)[C@@H](NC(=O)[C@@H](NC(=O)[C@H](C)NC(=O)[C@H](C)NC(=O)[C@H](CCCCN)NC(=O)[C@H](CCCCN)NC(=O)[C@H](CS)NC(=O)[C@H](CCCCN)NC(=O)[C@@H]1CCCN1C(=O)[C@H](CC(C)C)NC(=O)[C@@H](NC(=O)[C@H](Cc1c[nH]c2ccccc12)NC(=O)[C@H](CC(C)C)NC(=O)[C@@H](N)CCCCN)C(C)C)C(C)C)C(C)C)C(N)=O [collagen‐targeted PA] (H-KLWVLPKCKKAAVVK(Lauroyl)-NH2)
[1]
  CAC for this fiber: below 1 µM
[1]; collagen-targeted PA with Alexa Fluor 546, nanofibers at neutral pH
  critical aggregation concentration (CAC): < 300 nM
[2]
  observed terminal half-life (not to be interpreted as elimination half-life): 42.6 h
[3]
  liver function profiles, coagulation panel, or chemistry panel: no change
Urinary excretion
  presence of the target peptide in urine by LC-MS/MS: did not show the presence of the target peptide
